In ChEMBL document CHEMBL5705905, “Pharmacological targeting of kinases MST1 and MST2 augments tissue repair and regeneration” (Sci Transl Med, 2016):
Active and inactive are the calls of the source. No cut-off for these calls is given here.

Assays:
Primary hepatocyte = assay: Inhibition of MST1/2 (unknown origin) in mouse Primary hepatocyte cells assessed as H2O2 stimulated MOB1 phosphorylation level at 1 to 3 uM by immunoblot analysis; format: cell-based; settings: dose 1-3 µM
HepG2 = assay: Induction of apoptosis in human HepG2 cells assessed as viable cells at 3 uM by annexinV staining (Rvb =95.0 %); format: functional; settings: read-out: Activity
[1] = molecular target: Mitogen-activated protein kinase kinase kinase kinase 2 (Homo sapiens) (UniProt Q12851); assay: Inhibition of MAP4K2 (unknown origin) assessed as remaining activity at 1 uM by Kinome scan method relative to control
[2] = test system: Leucine-rich repeat serine/threonine-protein kinase 2 (Homo sapiens), Q5S007 [G2019S]; assay: Inhibition of LRRK2 G2019S mutant (unknown origin) assessed as remaining activity at 1 uM by Kinome scan method relative to control
[3] = molecular target: Serine/threonine-protein kinase LATS1 (Homo sapiens) (UniProt O95835); assay: Inhibition of LATS1 (unknown origin) assessed as remaining activity at 1 uM by Kinome scan method relative to control
[4] = AUC (0 to infinity) in male Sprague-Dawley rat at 5 mg/kg, iv measured for 24 hrs by LC-MS/MS analysis; format: ADME, organism-based; settings: in vivo
Summary of the method: (§1)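 Sprague-Dawley rats, single intravenous or oral dose. Parameters (half-life, AUC, bioavailability) reported in a supplementary table.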

[5] = molecular target: G protein-coupled receptor kinase 3 (Homo sapiens) (UniProt P35626); assay: Inhibition of GRK3 (unknown origin) assessed as remaining activity at 1 uM by Kinome scan method relative to control
Mus musculus [6] = assay: Protection against APAP induced liver injury in mouse assessed as decrease in ALT level at 1 mg/kg, ip administered at 1.5 hrs in the presence of NAC; format: functional, organism-based; settings: Serum
[7] = Acute toxicity in wild-type mouse assessed as cell proliferation in colon at 3 mg/kg,ip administrated daily for 7 days by Ki67 staining; format: organism-based; settings: in vivo, 168 h, time 7 day
Summary of the method: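 Wild-type mice received vehicle or 3 mg/kg i.p. daily for 7 days. Ki67 staining of sections from various tissues with quantification of positive cells, n = 6; means ± SD, Student's t test. Daily weights, physical activity and serum chemistry were also monitored.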

[8] = molecular target: Tyrosine-protein kinase HCK (Homo sapiens) (UniProt P08631); assay: Inhibition of HCK (unknown origin) assessed as remaining activity at 1 uM by Kinome scan method relative to control
Mus musculus [9] = assay: Protection against APAP induced liver injury in mouse assessed as decrease in ALT level at 1 mg/kg, ip administered at 2.5 hrs; format: functional, organism-based; settings: Serum
[10] = molecular target: Dual specificity tyrosine-phosphorylation-regulated kinase 1A (Homo sapiens) (UniProt Q13627); assay: Inhibition of DYRK1A (unknown origin) assessed as remaining activity at 1 uM by Kinome scan method relative to control
[11] = molecular target: Serine/threonine-protein kinase tousled-like 2 (Homo sapiens) (UniProt Q86UE8); assay: Inhibition of TLK2 (unknown origin) assessed as remaining activity at 1 uM by Kinome scan method relative to control
[12] = molecular target: Tyrosine-protein kinase Lyn (Homo sapiens) (UniProt P07948); assay: Inhibition of LYN (unknown origin) assessed as remaining activity at 1 uM by Kinome scan method relative to control
Sequence of Tyrosine-protein kinase Lyn (Homo sapiens) (P07948 2-512 limits assumed): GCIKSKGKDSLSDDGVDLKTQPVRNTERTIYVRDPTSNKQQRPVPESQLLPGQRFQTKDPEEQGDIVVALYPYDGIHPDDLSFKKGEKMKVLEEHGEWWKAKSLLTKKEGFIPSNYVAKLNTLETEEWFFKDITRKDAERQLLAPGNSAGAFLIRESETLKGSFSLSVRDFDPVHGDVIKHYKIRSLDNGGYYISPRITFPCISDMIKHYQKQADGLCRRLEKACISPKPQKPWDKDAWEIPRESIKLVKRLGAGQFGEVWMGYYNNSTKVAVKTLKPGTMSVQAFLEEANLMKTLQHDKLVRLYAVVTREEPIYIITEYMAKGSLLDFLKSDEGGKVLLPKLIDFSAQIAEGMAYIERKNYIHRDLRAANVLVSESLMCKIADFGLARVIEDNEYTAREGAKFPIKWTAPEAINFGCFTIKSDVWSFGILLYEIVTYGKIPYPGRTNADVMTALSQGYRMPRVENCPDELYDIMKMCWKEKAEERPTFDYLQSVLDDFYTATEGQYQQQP

[13] = molecular target: Serine/threonine-protein kinase N2 (Homo sapiens) (UniProt Q16513); assay: Inhibition of PKN2 (unknown origin) assessed as remaining activity at 1 uM by Kinome scan method relative to control
[14] = molecular target: SRSF protein kinase 1 (Homo sapiens) (UniProt Q96SB4); assay: Inhibition of SRPK1 (unknown origin) assessed as remaining activity at 1 uM by Kinome scan method relative to control
[15] = molecular target: Serine/threonine-protein kinase Nek7 (Homo sapiens) (UniProt Q8TDX7); assay: Inhibition of NEK7 (unknown origin) assessed as remaining activity at 1 uM by Kinome scan method relative to control
Sequence of Serine/threonine-protein kinase Nek7 (Homo sapiens) (Q8TDX7 whole entry, looked up): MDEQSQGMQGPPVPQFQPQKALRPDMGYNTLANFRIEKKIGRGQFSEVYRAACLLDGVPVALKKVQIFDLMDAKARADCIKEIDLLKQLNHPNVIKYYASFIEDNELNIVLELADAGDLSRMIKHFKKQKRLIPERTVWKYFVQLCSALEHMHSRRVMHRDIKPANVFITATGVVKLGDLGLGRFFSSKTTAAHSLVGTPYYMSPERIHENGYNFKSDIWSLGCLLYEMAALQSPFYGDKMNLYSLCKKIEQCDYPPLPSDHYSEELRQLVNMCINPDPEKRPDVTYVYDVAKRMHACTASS

[16] = test system: Proto-oncogene tyrosine-protein kinase receptor Ret (Homo sapiens), P07949 [M918T]; assay: Inhibition of RET M918T (unknown origin) assessed as remaining activity at 1 uM by Kinome scan method relative to control
Sequence of Proto-oncogene tyrosine-protein kinase receptor Ret (Homo sapiens), P07949 [M918T] (P07949 whole entry M918T): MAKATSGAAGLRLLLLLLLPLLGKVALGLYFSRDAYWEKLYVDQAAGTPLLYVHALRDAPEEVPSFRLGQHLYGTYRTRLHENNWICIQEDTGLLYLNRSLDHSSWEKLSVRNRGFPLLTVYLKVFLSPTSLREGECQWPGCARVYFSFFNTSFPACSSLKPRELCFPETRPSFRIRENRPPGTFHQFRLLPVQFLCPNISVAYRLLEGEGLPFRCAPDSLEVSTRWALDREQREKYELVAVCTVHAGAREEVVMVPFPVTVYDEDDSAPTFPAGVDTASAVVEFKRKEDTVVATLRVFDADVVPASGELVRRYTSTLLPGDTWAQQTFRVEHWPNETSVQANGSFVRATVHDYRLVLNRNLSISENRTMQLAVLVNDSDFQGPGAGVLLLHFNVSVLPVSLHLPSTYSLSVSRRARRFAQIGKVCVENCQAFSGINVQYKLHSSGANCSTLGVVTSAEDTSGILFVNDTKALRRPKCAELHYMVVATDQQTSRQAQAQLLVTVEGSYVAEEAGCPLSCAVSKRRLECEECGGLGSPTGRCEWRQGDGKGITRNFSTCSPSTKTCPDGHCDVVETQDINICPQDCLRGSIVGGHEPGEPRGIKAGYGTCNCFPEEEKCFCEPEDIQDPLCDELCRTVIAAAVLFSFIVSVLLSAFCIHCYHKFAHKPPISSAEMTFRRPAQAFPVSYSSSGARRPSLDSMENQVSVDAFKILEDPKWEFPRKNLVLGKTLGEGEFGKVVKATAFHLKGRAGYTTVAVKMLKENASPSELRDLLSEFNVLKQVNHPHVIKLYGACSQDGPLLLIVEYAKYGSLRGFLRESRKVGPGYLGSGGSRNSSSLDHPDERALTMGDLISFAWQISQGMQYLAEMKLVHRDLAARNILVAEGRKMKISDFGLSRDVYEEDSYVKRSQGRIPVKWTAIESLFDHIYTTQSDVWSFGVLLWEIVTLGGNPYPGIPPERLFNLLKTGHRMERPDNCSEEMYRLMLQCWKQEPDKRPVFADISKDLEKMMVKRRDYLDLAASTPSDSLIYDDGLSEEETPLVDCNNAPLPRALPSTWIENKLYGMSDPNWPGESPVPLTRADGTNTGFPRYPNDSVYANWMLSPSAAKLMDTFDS

[17] = molecular target: Serine/threonine-protein kinase/endoribonuclease IRE1 (Homo sapiens) (UniProt O75460); assay: Inhibition of ERN1 (unknown origin) assessed as remaining activity at 1 uM by Kinome scan method relative to control
[18] = Acute toxicity in mouse assessed as increase in BrdU-positive cells at 1 mg/kg,ip administrated once a daily for 3 weeks by H and E staining based immunohistochemical analysis relative to control; format: organism-based, Liver; settings: in vivo, 504 h
Summary of the method: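 Postnatal mice dosed from 10 days of age with vehicle or 1 mg/kg once per day for 21 days (3 weeks). Vehicle is 0.1% citric acid aqueous solution containing 20% Kolliphor HS 15. Liver sections stained with H&E and by IHC for CK19 and BrdU, with positive cells quantified (n = 3). Liver/body weight ratio recorded (n = 4). Values are means ± SD versus vehicle, Student's t test.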

[19] = molecular target: Mast/stem cell growth factor receptor Kit (Homo sapiens) (UniProt P10721); assay: Inhibition of KIT-autoinhibited (unknown origin) assessed as remaining activity at 1 uM by Kinome scan method relative to control
[20] = molecular target: Serine/threonine-protein kinase Nek1 (Homo sapiens) (UniProt Q96PY6); assay: Inhibition of NEK1 (unknown origin) assessed as remaining activity at 1 uM by Kinome scan method relative to control
Mus musculus [21] = assay: In vivo inhibition of MST1/2 in wild-type Mst1fl/fl Mst2fl/fl mouse assessed as decrease in YAP phosphorylation level at 1 mg/kg, ip administrated daily for 7 days by immunoblot analysis; format: functional, organism-based; settings: Liver, time 7.0 day
[22] = molecular target: Protein kinase C delta type (Homo sapiens) (UniProt Q05655); assay: Inhibition of PRKCD (unknown origin) assessed as remaining activity at 1 uM by Kinome scan method relative to control
Sequence of Protein kinase C delta type (Homo sapiens) (Q05655 whole entry, looked up): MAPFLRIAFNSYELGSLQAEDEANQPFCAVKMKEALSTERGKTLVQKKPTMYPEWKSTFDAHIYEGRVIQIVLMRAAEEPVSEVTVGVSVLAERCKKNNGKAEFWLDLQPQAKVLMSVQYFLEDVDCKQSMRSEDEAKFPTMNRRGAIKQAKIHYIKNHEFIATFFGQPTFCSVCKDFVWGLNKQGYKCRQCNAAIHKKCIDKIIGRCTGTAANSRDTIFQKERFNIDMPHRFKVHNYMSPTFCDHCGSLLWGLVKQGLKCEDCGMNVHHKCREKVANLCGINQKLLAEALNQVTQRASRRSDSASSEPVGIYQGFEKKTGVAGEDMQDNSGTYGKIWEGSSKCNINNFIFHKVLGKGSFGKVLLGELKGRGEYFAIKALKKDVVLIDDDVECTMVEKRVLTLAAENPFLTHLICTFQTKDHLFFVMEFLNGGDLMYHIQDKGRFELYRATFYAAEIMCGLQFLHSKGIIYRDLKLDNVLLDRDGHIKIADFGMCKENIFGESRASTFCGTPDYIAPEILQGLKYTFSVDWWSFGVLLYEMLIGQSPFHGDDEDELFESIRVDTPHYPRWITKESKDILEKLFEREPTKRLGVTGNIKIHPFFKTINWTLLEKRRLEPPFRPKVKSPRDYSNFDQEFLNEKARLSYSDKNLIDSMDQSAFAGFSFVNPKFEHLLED

[23] = molecular target: Inhibitor of nuclear factor kappa-B kinase subunit epsilon (Homo sapiens) (UniProt Q14164); assay: Inhibition of IKK-epsilon (unknown origin) assessed as remaining activity at 1 uM by Kinome scan method relative to control
[24] = AUC (0 to infinity) in male Sprague-Dawley rat at 10 mg/kg, po measured for 24 hrs by LC-MS/MS analysis; format: ADME, organism-based; settings: in vivo; summary of the method: as §1
[25] = molecular target: Protein kinase C epsilon type (Homo sapiens) (UniProt Q02156); assay: Inhibition of PRKCE (unknown origin) assessed as remaining activity at 1 uM by Kinome scan method relative to control
Sequence of Protein kinase C epsilon type (Homo sapiens) (Q02156 whole entry): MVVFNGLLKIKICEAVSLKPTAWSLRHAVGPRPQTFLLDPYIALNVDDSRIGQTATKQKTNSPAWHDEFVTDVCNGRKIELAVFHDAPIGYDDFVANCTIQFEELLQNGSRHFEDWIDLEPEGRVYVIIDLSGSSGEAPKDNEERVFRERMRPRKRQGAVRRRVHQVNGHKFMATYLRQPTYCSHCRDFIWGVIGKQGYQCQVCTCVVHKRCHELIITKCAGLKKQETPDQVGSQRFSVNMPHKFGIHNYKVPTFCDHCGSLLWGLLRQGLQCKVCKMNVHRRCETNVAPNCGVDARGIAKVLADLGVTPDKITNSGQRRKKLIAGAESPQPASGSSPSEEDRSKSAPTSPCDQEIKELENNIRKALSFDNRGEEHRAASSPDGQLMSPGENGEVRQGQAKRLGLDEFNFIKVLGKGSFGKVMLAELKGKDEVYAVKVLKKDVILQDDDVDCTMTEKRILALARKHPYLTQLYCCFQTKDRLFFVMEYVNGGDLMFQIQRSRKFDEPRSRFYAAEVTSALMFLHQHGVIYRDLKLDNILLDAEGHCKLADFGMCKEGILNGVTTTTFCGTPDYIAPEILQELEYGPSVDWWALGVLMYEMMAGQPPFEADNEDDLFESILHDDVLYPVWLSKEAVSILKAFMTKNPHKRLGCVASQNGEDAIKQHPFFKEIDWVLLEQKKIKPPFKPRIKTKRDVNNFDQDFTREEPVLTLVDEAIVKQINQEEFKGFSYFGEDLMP

[26] = molecular target: Serine/threonine-protein kinase PLK4 (Homo sapiens) (UniProt O00444); assay: Inhibition of PLK4 (unknown origin) assessed as remaining activity at 1 uM by Kinome scan method relative to control
Sequence of Serine/threonine-protein kinase PLK4 (Homo sapiens) (O00444 whole entry): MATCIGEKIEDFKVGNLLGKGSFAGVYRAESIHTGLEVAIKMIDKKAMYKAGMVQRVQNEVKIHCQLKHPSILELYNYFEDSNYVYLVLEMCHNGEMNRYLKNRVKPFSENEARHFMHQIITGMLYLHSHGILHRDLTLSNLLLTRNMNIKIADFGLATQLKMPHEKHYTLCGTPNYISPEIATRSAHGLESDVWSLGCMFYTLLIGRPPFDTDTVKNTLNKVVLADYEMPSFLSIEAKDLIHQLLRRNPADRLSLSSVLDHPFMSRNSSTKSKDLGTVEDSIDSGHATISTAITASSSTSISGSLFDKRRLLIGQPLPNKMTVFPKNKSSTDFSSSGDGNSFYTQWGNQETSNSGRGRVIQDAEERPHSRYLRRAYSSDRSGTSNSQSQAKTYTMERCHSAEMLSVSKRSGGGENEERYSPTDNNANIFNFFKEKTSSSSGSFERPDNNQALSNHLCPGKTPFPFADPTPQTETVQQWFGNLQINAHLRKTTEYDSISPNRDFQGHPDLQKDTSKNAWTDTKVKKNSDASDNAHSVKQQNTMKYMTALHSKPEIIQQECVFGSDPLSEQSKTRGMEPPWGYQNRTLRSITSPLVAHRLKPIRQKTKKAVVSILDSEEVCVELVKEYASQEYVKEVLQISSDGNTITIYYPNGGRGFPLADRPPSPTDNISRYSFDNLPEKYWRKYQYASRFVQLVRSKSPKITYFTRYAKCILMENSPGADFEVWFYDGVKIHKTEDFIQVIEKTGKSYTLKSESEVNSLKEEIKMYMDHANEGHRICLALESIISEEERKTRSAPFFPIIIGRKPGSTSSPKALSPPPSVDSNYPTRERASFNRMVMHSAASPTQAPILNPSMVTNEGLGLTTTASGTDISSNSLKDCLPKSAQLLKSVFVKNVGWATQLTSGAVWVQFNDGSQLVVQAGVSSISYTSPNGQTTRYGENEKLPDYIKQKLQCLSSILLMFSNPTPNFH

[27] = molecular target: Rho-associated protein kinase 2 (Homo sapiens) (UniProt O75116); assay: Inhibition of ROCK2 (unknown origin) assessed as remaining activity at 1 uM by Kinome scan method relative to control
[28] = molecular target: Rhodopsin kinase GRK1 (Homo sapiens) (UniProt Q15835); assay: Inhibition of GRK1 (unknown origin) assessed as remaining activity at 1 uM by Kinome scan method relative to control
Sequence of Rhodopsin kinase GRK1 (Homo sapiens) (Q15835 whole entry): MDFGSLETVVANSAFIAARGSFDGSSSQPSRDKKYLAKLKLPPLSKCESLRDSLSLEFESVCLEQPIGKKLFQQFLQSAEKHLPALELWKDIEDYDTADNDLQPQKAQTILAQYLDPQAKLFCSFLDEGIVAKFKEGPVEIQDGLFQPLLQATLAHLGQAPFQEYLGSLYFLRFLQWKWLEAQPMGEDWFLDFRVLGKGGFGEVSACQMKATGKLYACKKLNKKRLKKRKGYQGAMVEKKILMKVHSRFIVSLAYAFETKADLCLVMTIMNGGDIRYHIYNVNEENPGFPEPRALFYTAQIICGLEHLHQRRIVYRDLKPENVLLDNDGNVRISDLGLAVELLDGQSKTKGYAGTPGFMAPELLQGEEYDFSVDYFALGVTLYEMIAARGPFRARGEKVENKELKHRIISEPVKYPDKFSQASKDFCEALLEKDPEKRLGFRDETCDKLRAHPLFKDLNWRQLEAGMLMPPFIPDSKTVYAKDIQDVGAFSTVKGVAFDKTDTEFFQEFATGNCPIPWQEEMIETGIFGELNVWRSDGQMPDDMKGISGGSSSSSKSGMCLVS

In the case of `CN1C(=O)c2sccc2N(C)c2nc(Nc3ccc(S(N)(=O)=O)cc3)ncc21`, the inhibition (Primary hepatocyte) is reported as “Active”, the viability at 3 µM (HepG2) is reported as 95% and the Activity [1] is reported as 77%. The Activity [2] was 28%, the Activity [3] was 100% and the AUC(0-inf) [4] was 1270 ng·h/mL. For the same compound, the Activity [5] was 87%, the Activity (Mus musculus [6]) was “Active” and the Activity [7] was “Non-Toxic”. The Activity [8] was 100%, the Activity (Mus musculus [9]) was “Active” and the Activity [10] was 81%. For the same compound, the Activity [11] was 100%, the Activity [12] was 100% and the Activity [13] was 94%. For the same compound, the Activity [14] was 65%, the Activity [15] was 88% and the Activity [16] was 78%. It also gave an Activity [17] of 65%, an Activity [18] of 15% and an Activity [19] of 100%. The Activity [20] was 95%, the inhibition (Mus musculus [21]) was “Active” and the Activity [22] was 94%. It also gave an Activity [23] of 86%, an AUC(0-inf) [24] of 1040 ng·h/mL and an Activity [25] of 98%. It also gave an Activity [26] of 14%, an Activity [27] of 96% and an Activity [28] of 94%.
